Assay results from different studies.
Each line is one published result; the experiments were not run side by side.
PIK3C2B: Phosphatidylinositol 4-phosphate 3-kinase C2 domain-containing subunit beta (PIK3C2B, Homo sapiens, UniProt O00750)
Nectin-4: Nectin-4 (Homo sapiens, UniProt Q96NY8)
UCK1: UCK1 (Homo sapiens, UniProt Q9HA47)

SMILES | target | test | setting | Kd [nM]
C=CC(=O)N1CCC(C(=O)NCC(=O)N2CCN(c3nc(-c4cnc(N)nc4C(F)F)nc(N4CCOCC4)n3)CC2)CC1 | PIK3C2B | binding, competition with immobilised ligand | – | 81
CC(=O)N[C@H](C(=O)N1C[C@H](O)C[C@H]1C(=O)NCc1ccc(-c2scnc2C)cc1)C(C)(C)SCCCCCCNC(=O)C[C@@H]1N=C(c2ccc(Cl)cc2)c2c(sc(C)c2C)-n2c(C)nnc21 | Bromodomain-containing protein 3, BD2 (BRD3, Homo sapiens, UniProt Q15059) | binding, ITC | – | 39
Cc1cnc(-c2ccc(-c3ccc(NC(=O)Nc4c(F)cc(F)cc4F)cc3F)c3c2C(=O)NC3)[nH]1 | Cytoplasmic tyrosine-protein kinase BMX (BMX, Homo sapiens, UniProt P51813) | binding, competition with immobilised ligand | – | 14
CCN(CC)c1ccc2cc(C(=O)NCCNC(=O)c3ccc(-c4cc(-c5ccc(C#N)cc5)nc(-c5ccco5)c4)cc3)c(=O)oc2c1 | Myc proto-oncogene protein (MYC, Homo sapiens, UniProt P01106) | binding, SPR | – | 151
NC(=O)c1ncn([C@@H]2O[C@H](COP(=O)(O)O)[C@@H](O)[C@H]2O)c1N | Adenylosuccinate lyase (ADSL, Homo sapiens, UniProt P30566, R303C) | binding, ITC | – | 122000
CCCCCC(C)=O | Or85b (Drosophila melanogaster, UniProt Q9VHQ7) | binding, MST | – | ~800
CCCC[C@@H]1NC(=O)[C@H](Cc2ccc(O)cc2)NC(=O)[C@@H]2CCCN2C(=O)[C@H](CC(=O)O)NC(=O)[C@H](C)NC(=O)[C@H](Cc2ccccc2)NC(=O)[C@@H]2CSCCC(=O)N3CN(CN(C3)C(=O)CCSC[C@@H](C(=O)N[C@@H](C)C(N)=O)NC1=O)C(=O)CCSC[C@H](NC(C)=O)C(=O)N[C@@H](CC(C)(C)C)C(=O)N1CCC[C@H]1C(=O)N[C@@H](CCC(=O)O)C(=O)N[C@H](CCCCNC(=O)CCc1cn(CCOCCOCCOCCOCCOCCC(=O)N[C@H]3CSCCC(=O)N4CN5CN(C4)C(=O)CCSC[C@H](NC(=O)[C@@H](CC(=O)O)NC(=O)[C@H](Cc4cccc6ccccc46)NC(=O)[C@@H]4CCCN4C3=O)C(=O)N[C@@H](CCSC)C(=O)N[C@@H](CCCCNC(=N)N)C(=O)N[C@@H](CC(=O)O)C(=O)N[C@@H](Cc3c[nH]c4ccccc34)C(=O)N[C@@H](CO)C(=O)N[C@@H]([C@@H](C)O)C(=O)N3CCC[C@H]3C(=O)N3C[C@H](O)C[C@H]3C(=O)N[C@@H](Cc3c[nH]c4ccccc34)C(=O)N[C@H](C(N)=O)CSCCC5=O)nn1)C(=O)N1CCC[C@H]1C(=O)N[C@@H](Cc1ccc(O)cc1)C(=O)N2 | Nectin-4 | binding, SPR | – | 1.8
CCC(=O)N1CCC(C(=O)N(C)CC(=O)N2CCN(c3nc(-c4cnc(N)nc4C(F)F)nc(N4CCOCC4)n3)CC2)CC1 | PIK3C2B | binding, competition with immobilised ligand | – | 365
Cc1cc(Nc2cc3ncccc3c(N[C@@H]3C[C@H]4CC[C@@H](C3)N4CCC#N)n2)n[nH]1 | Mitogen-activated protein kinase kinase kinase 3 (MAP3K3, Homo sapiens, UniProt Q99759) | binding, competition with immobilised ligand | – | 100
O=c1ccn([C@@H]2O[C@H](CO)[C@@H](O)[C@H]2O)c(=O)[nH]1 | UCK1 | binding, fluorescence | – | 56.4
NC(=O)C1=CN([C@@H]2O[C@H](COP(=O)(O)OP(=O)(O)OC[C@H]3O[C@@H](n4cnc5c(N)ncnc54)[C@H](OP(=O)(O)O)[C@@H]3O)[C@@H](O)[C@H]2O)C=CC1 | ZMO1885 (Zymomonas mobilis, UniProt Q5NLA1, Y343W) | binding | – | 702000
CCCC[C@@H]1NC(=O)[C@H](Cc2ccc(O)cc2)NC(=O)[C@@H]2CCCN2C(=O)[C@H](CCC(=O)O)NC(=O)[C@H](C)NC(=O)[C@H](Cc2ccccc2)NC(=O)[C@@H]2CSCCC(=O)N3CN(CN(C3)C(=O)CCSC[C@H](NC(C)=O)C(=O)N[C@@H](CC(C)(C)C)C(=O)N3CCC[C@H]3C(=O)N[C@@H](CCC(=O)O)C(=O)N[C@H](CCCCNC(=O)CCc3cn(CCOCCOCCOCCN(CCOCCOCCOCCC(=O)N[C@H]4CSCCC(=O)N5CN6CN(C5)C(=O)CCSC[C@H](NC(=O)[C@@H](CC(=O)O)NC(=O)[C@H](Cc5cccc7ccccc57)NC(=O)[C@@H]5CCCN5C4=O)C(=O)N[C@@H](CCSC)C(=O)N[C@@H](CCCCNC(=N)N)C(=O)N[C@@H](CC(=O)O)C(=O)N[C@@H](Cc4c[nH]c5ccccc45)C(=O)N[C@@H](CO)C(=O)N[C@@H]([C@@H](C)O)C(=O)N4CCC[C@H]4C(=O)N4C[C@H](O)C[C@H]4C(=O)N[C@@H](Cc4c[nH]c5ccccc45)C(=O)N[C@H](C(N)=O)CSCCC6=O)CCOCCOCCOCCn4cc(CCC(=O)NCCCC[C@H]5NC(=O)[C@H](CCC(=O)O)NC(=O)[C@@H]6CCCN6C(=O)[C@H](CC(C)(C)C)NC(=O)[C@@H](NC(C)=O)CSCCC(=O)N6CN7CN(C6)C(=O)CCSC[C@H](NC(=O)[C@H](Cc6ccc(O)cc6)NC(=O)[C@@H]6CCCN6C5=O)C(=O)N[C@@H](Cc5ccccc5)C(=O)N[C@@H](C)C(=O)N[C@@H](CCC(=O)O)C(=O)N5CCC[C@H]5C(=O)N[C@@H](Cc5ccc(O)cc5)C(=O)N[C@@H](CCCC)C(=O)N[C@H](C(N)=O)CSCCC7=O)nn4)nn3)C(=O)N3CCC[C@H]3C(=O)N[C@@H](Cc3ccc(O)cc3)C(=O)N2)C(=O)CCSC[C@@H](C(N)=O)NC1=O | Nectin-4 | binding, SPR | – | 2.7
CC#CC(=O)N1CC[C@@H](n2cc(-c3ccc(Oc4c(F)cccc4F)cc3)c3c(N)n[nH]c(=O)c32)C1 | Tyrosine-protein kinase TXK (TXK, Homo sapiens, UniProt P42681) | binding, competition with immobilised ligand | – | 136
CCCN1CCN(c2ccc(-c3cncc(Cl)c3N3CCC4(CCNC4=O)CC3)cc2)CC1 | Serine/threonine-protein kinase 16 (STK16, Homo sapiens, UniProt O75716) | cell-free assay | lysate | 19400
CCCCc1nc2cc(/C=C/C(=O)NO)ccc2n1CCN(CC)CC | Histone deacetylase 2 (HDAC2, Homo sapiens, UniProt Q92769) | cell-free assay | – | 1300
Nc1ncnc2c1ncn2[C@@H]1O[C@H](COP(=O)(O)O)[C@@H](O)[C@H]1O | Adenylosuccinate lyase (ADSL, Homo sapiens, UniProt P30566) | binding, ITC | – | 54000
[N-]=[N+]=N[C@@H]1[C@H](O)[C@@H](CO)O[C@H]1n1ccc(N)nc1=O | UCK1 | binding, fluorescence | – | 65.7
